Assay results: ChEMBL document CHEMBL1141510, “Synthesis and antioxidant activities of 3,5-dialkoxy-4-hydroxycinnamamides” (Bioorg Med Chem Lett, 2008)

What was measured:
Brain = test: Inhibition of lipid peroxidation in Sprague-Dawley rat brain after 30 mins by TBARS assay; type: functional, tissue-based; details: 0.5 h
Summary of the method: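 Brain from male Sprague–Dawley rats (about 10 weeks old) homogenized in ice-cold 10 mM Tris–HCl, pH 7.4, and spun 10 min at 1000g; the supernatant was used. TBARS read at 532 nm against a 1,1,3,3-tetraethoxypropane external standard.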

[1] = Antioxidant activity assessed as ABTS radical scavenging activity; type: functional
[2] = test system: Radical scavenging activity; test: Antioxidant activity assessed as DPPH radical scavenging activity; type: functional
Summary of the method: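 Sample in ethanol added 1:9 to 0.15 mM DPPH radical in ethanol. Test compound solutions ranged 3–1000 µg/ml. Ethanol alone served as control. Reaction ran 10 min at 25 °C, then absorbance was read at 517 nm. Scavenging expressed as percent loss relative to control absorbance. EC50 taken as the concentration giving 50% loss of DPPH radical.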

[3] = Antioxidant activity assessed as ABTS radical scavenging activity at 150 uM; type: functional
[4] = test system: Radical scavenging activity; test: Antioxidant activity assessed as DPPH radical scavenging activity at 300 uM; type: functional

Structure (SMILES)	IC50 (Brain)	IC50 [1]	IC50 [2]	Activity [3]	Activity [4]
CCCCCCOc1cc(/C=C/C(=O)O)cc(OCCCCCC)c1O	2.24 µM	–	–	–	–
COc1cc(/C=C/C(=O)NCCc2cc(C(C)(C)C)c(O)c(C(C)(C)C)c2)cc(OC)c1O	0.69 µM	15.6 µM	69 µM	–	–
CCCCCCOc1cc(/C=C/C(=O)NCCc2cc(C(C)(C)C)c(O)c(C(C)(C)C)c2)cc(OCCCCCC)c1O	2.74 µM	27.4 µM	75.6 µM	–	–
CCCC(C)Oc1cc(/C=C/C(=O)NCc2cc(C(C)(C)C)c(O)c(C(C)(C)C)c2)cc(OC(C)CCC)c1O (centres undefined)	0.57 µM	–	66.6 µM	47%	–
COc1cc(/C=C/C(=O)O)cc(OC)c1O [SINAPINATE]	4.77 µM	–	–	–	–
CCC(CC)Oc1cc(/C=C/C(=O)O)cc(OC(CC)CC)c1O	2.21 µM	–	–	–	–
CCCCCCOc1cc(/C=C/C(=O)NCc2cc(C(C)(C)C)c(O)c(C(C)(C)C)c2)cc(OCCCCCC)c1O	3.52 µM	23.2 µM	–	–	75%
COc1cc(/C=C/C(=O)NCc2cc(C(C)(C)C)c(O)c(C(C)(C)C)c2)cc(OC)c1O	1.46 µM	11.3 µM	80.3 µM	–	–
CCCCOc1cc(/C=C/C(=O)NCc2cc(C(C)(C)C)c(O)c(C(C)(C)C)c2)cc(OCCCC)c1O	0.42 µM	–	177 µM	57%	–

More lines, in order of falling IC50 (Brain), values ahead:

IC50 (Brain)	IC50 [1]	IC50 [2]	Structure (SMILES)	Activity [3]	Activity [4]
57.2 µM	–	–	COc1cc(CNC(=O)CCCc2ccc(C)c(C)c2)ccc1O	–	–
25.9 µM	–	–	COc1cc(CC(=O)NCCCc2ccc(C)c(C)c2)ccc1O	–	–
4.84 µM	–	–	CCCC(C)Oc1cc(/C=C/C(=O)O)cc(OC(C)CCC)c1O (centres undefined)	–	–
3.68 µM	–	–	CCCCOc1cc(/C=C/C(=O)O)cc(OCCCC)c1O	–	–
1.73 µM	–	84.4 µM	CCC(CC)Oc1cc(/C=C/C(=O)NCCCc2ccc(C)c(C)c2)cc(OC(CC)CC)c1O	49%	–
1.33 µM	26.3 µM	68.4 µM	CCCC(C)Oc1cc(/C=C/C(=O)NCCCc2ccc(C)c(C)c2)cc(OC(C)CCC)c1O (centres undefined)	–	–
0.82 µM	–	67.7 µM	CCC(CC)Oc1cc(/C=C/C(=O)NCc2cc(C(C)(C)C)c(O)c(C(C)(C)C)c2)cc(OC(CC)CC)c1O	44%	–
0.44 µM	–	–	CCC(CC)Oc1cc(/C=C/C(=O)NCCc2cc(C(C)(C)C)c(O)c(C(C)(C)C)c2)cc(OC(CC)CC)c1O	–	55%
0.41 µM	–	–	CCCCOc1cc(/C=C/C(=O)NCCc2cc(C(C)(C)C)c(O)c(C(C)(C)C)c2)cc(OCCCC)c1O	–	–
0.36 µM	–	85.1 µM	CCCC(C)Oc1cc(/C=C/C(=O)NCCc2cc(C(C)(C)C)c(O)c(C(C)(C)C)c2)cc(OC(C)CCC)c1O (centres undefined)	64%	–
0.29 µM	28.5 µM	77.7 µM	CCCCCCOc1cc(/C=C/C(=O)NCCCc2ccc(C)c(C)c2)cc(OCCCCCC)c1O	–	–
0.27 µM	–	73 µM	CCCOc1cc(/C=C/C(=O)NCc2cc(C(C)(C)C)c(O)c(C(C)(C)C)c2)cc(OCCC)c1O	24%	–
0.26 µM	–	114 µM	CCCOc1cc(/C=C/C(=O)NCCc2cc(C(C)(C)C)c(O)c(C(C)(C)C)c2)cc(OCCC)c1O	37%	–
